Bioassay records (PubChem BioAssay)
PAD4 inh: human PAD4 inhibitors, primary screen, biochemical, fluorescence polarization, 1536-well format. inhibition, % at 6.36 µM. recombinant PAD4, RCA probe fluorescence polarization. AID 485272, 2010. actives 0.41% (n = 330,000);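 active = percent inhibition above a cutoff equal to the mean of all tested compounds plus 3 SD, cut at about 15% in these data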;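 also: 0% = PAD4 with RCA probe and DMSO and 100% = probe without PAD4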
TDP2 absorb: human TDP2 enzyme inhibitors, primary screen, biochemical, epi absorbance, recombinant enzyme; inhibition, % at 12.8 µM; actives 0.34% (n = 370,000); T5PNP hydrolysis, p-nitrophenol absorbance 415 nm; AID 720702, 2013; Tyrosyl-DNA phosphodiesterase 2 (Homo sapiens), O95551;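 active = inhibition above the mean of all tested compounds plus 3 SD, set per campaign, cut at about 25% in these data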;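 also: 0% = DMSO with enzyme and 100% = buffer with substrate but no TDP2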
Target sequence (O95551 whole entry, looked up): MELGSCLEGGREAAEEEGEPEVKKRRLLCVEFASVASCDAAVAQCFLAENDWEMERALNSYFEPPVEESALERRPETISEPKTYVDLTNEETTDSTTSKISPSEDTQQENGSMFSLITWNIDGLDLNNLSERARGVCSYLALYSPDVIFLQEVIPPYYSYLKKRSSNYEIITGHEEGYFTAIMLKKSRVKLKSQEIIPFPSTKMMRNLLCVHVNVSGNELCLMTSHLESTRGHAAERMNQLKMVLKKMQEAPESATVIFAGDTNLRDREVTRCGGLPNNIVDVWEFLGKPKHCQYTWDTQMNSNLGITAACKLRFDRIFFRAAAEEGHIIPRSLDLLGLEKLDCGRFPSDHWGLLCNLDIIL
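Test system: human TDP2 enzyme; Input: 120 nM TDP2 per well; Buffer or medium: Mg2+-containing Tris-HCl buffer, pH 7.5; Reagent: 5 mM T5PNP; Dosing: 12.8 µM single point, 1% DMSO; Incubation: reaction 2 h, 37 °C; Detection: p-Nitrophenol epi absorbance; Read-out: % inhibition relative to enzyme-containing and enzyme-free wells; Replicates: single well per compound.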
eLon inh: inhibitors of E. coli Lon protease, primary screen, biochemical, fluorescence polarization; purified E. coli Lon protease; inhibition, % at 7.94 µM; P0A9M0; actives 0.42% (n = 360,000); in the data active = inhibition above about 13%, passing the limit was not always enough;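 also: 0% = enzyme with probe and DMSO and 100% = no enzyme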
PRMT1 inh: PRMT1 methyltransferase inhibitors, primary screen, biochemical, fluorescence polarization. Protein arginine N-methyltransferase 1 (Homo sapiens), Q99873. inhibition, % at 2.79 µM. AID 652257, 2013. recombinant PRMT1, activity-based probe fluorescence polarization. actives 1.3% (n = 370,000);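 active = inhibition above about 21% made by adding two undisclosed values, limit read from the data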
GSTO1 counter: inhibitors of recombinant GSTO1, primary screen, counter-screen for RBBP9 inhibitor project, biochemical, fluorescence polarization; inhibition, % at 5.96 µM; actives 1.1% (n = 300,000); AID 1974, 2009; Glutathione S-transferase omega-1 (Homo sapiens), P78417; activity-based probe fluorescence polarization;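 active = inhibition above the campaign mean inhibition plus 3 SD, cut at about 35% in these data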;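 also: 0% = GSTO1-1 with DMSO and 100% = wells lacking GSTO1-1 enzyme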
Target sequence (P78417 whole entry, looked up): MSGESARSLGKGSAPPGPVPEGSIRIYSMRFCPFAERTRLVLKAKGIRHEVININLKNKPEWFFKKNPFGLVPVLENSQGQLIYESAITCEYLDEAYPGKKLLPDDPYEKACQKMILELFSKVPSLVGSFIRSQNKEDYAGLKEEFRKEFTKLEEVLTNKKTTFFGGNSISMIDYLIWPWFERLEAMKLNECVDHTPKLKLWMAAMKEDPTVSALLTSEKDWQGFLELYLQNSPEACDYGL
* marks the source's active call; other numbers are inactive results. Most compounds without a hit are left out; they make up all but 2.5% or so of the library.

For CCCNC(=O)c1ccc2nc(-c3ccccc3)c(-c3ccccc3)nc2c1 the results were PAD4 inh -2.6, TDP2 absorb -13.0, eLon inh -11.2, PRMT1 inh -0.8 and GSTO1 counter -4.6.
For COc1cccc(/C=C/C(=O)OCC(=O)Nc2ccc(Cl)cn2)c1 the results were PAD4 inh 4.9, eLon inh 13.9* and GSTO1 counter -3.0.
For Cn1c(CC(=O)Nc2ccccc2Cl)nnc1SCC(=O)Nc1nncs1 the results were PAD4 inh 2.3, TDP2 absorb 2.5, eLon inh -5.8, PRMT1 inh -5.6 and GSTO1 counter 2.5.
CC1CCC2C(=O)N(c3cccc(OS(=O)(=O)c4ccccc4)c3)C(=O)C2C1 (stereo unspecified) was read as PAD4 inh 1.1, TDP2 absorb 7.9, eLon inh -4.0, PRMT1 inh 1.2 and GSTO1 counter -15.2.
`Cc1ccc(S(=O)(=O)N(CC(=O)NCC2CCCO2)c2cccc([N+](=O)[O-])c2)cc1` (stereo unspecified) gave PAD4 inh 4.7, TDP2 absorb -0.4, eLon inh 2.7, PRMT1 inh 2.2 and GSTO1 counter 10.6.
Screening COc1cc(/C=C2/C(=O)NN(c3cccc(Cl)c3)C2=O)cc(OC)c1O returned PAD4 inh -3.1, TDP2 absorb 0.1, eLon inh -130.4, PRMT1 inh 22.4* and GSTO1 counter 14.7.
COCCCNS(=O)(=O)c1ccccc1 was read as PAD4 inh 1.1, TDP2 absorb 3.4, eLon inh 0.5, PRMT1 inh -1.2 and GSTO1 counter 1.4.
For Cc1nnsc1C(=O)NC1CCCc2c1cnn2-c1ccc(C(C)(C)C)cc1 (stereo unspecified) the results were PAD4 inh -0.2, TDP2 absorb -7.3, eLon inh 1.4, PRMT1 inh 2.5 and GSTO1 counter 35.2*.
Cc1cc(C(=O)CCl)c(C)n1CCc1ccc(Cl)cc1 was read as PAD4 inh -2.3, TDP2 absorb -4.1, eLon inh -1.1, PRMT1 inh -1.5 and GSTO1 counter 88.3*.
O=C(O)c1c(C(=O)O)c(-c2ccc(Cl)c(Cl)c2)n2c1CSC2 was read as PAD4 inh -1.7, TDP2 absorb 9.6, eLon inh -5.0, PRMT1 inh 30.4* and GSTO1 counter -16.1.
Screening O=C(O)c1cc(-c2ccco2)nc2ccccc12 returned PAD4 inh -1.5, TDP2 absorb 0.8, eLon inh 4.4, PRMT1 inh 23.5* and GSTO1 counter 7.3.
Cc1ccc(O)c(C(=O)c2cc(C#N)c(=O)n(-c3c(C)n(C)n(-c4ccccc4)c3=O)c2)c1 was read as PAD4 inh 3.6, TDP2 absorb 5.6, eLon inh -45.9, PRMT1 inh 2.6 and GSTO1 counter -1.6.
COc1cc(NC(=O)NC2CCCCN(Cc3cccc(Cl)c3)C2=O)cc(OC)c1 (stereo unspecified) was read as TDP2 absorb 3.1 and PRMT1 inh -0.4.
For O=C(O)C1Nc2c(O)cc(Cl)c([N+](=O)[O-])c2C2C=CCC12 (stereo unspecified) the results were PAD4 inh -4.4, TDP2 absorb 17.0, eLon inh -8.9, PRMT1 inh 36.1* and GSTO1 counter 57.2*.
`CCCn1c(CNc2ccccc2O)nc2ccccc21` gave PAD4 inh 4.5, TDP2 absorb 0.8, eLon inh -6.6, PRMT1 inh 4.5 and GSTO1 counter 34.8*.
For O=S(=O)(Nc1ccc(N2CCOCC2)cc1)c1cccs1 the results were PAD4 inh 1.8, TDP2 absorb -0.3, eLon inh -8.1, PRMT1 inh -0.3 and GSTO1 counter 9.6.
Screening O=C1N=C(c2ccccc2)S/C1=C\c1cccs1 returned PAD4 inh 3.0, TDP2 absorb 9.0, eLon inh -8.2, PRMT1 inh 21.5* and GSTO1 counter 7.0.
Screening COc1ccc(C2COc3cc(O)ccc3C2)c(OC)c1O (stereo unspecified) returned PAD4 inh 0.5, TDP2 absorb 4.0, eLon inh -5.0, PRMT1 inh 3.7 and GSTO1 counter 3.7.
COc1cccc(NC(=O)CSc2nc(O)c(C)c(=O)n2-c2ccc(C)cc2)c1 was read as PAD4 inh 0.5, TDP2 absorb 4.3, eLon inh -1.4, PRMT1 inh 24.5* and GSTO1 counter 4.6.
Screening CCOc1cc(/C=C2\C(=O)N(c3ccc(C(N)=O)cc3)N=C2C)ccc1OC(=O)c1cccs1 returned PAD4 inh 26.9*, eLon inh 8.2 and GSTO1 counter 72.6*.
CC(=O)Nc1ccc(/C=C2\Sc3ccccc3C2=O)cc1 was read as PAD4 inh -1.4, TDP2 absorb -18.8, eLon inh -25.9, PRMT1 inh 5.8 and GSTO1 counter -4.1.
For O=c1oc(-c2ccccc2)cc(Cl)c1Cl the results were PAD4 inh 13.8, TDP2 absorb 26.8*, eLon inh 5.7, PRMT1 inh 9.4 and GSTO1 counter -31.6.
For O=C(CSc1nnc(-c2ccc(Cl)cc2)n1Cc1ccco1)c1cccs1 the results were PAD4 inh -3.7, TDP2 absorb -10.4, eLon inh -1.3, PRMT1 inh 23.4* and GSTO1 counter 1.9.
COC(=O)[C@H]1C[C@@]2(N3CCCCC3)c3ccccc3N(C(=O)OC(C)(C)C)[C@H]2N1C(=O)OC(C)(C)C was read as TDP2 absorb -2.5 and PRMT1 inh -2.3.
For Cc1ccc(NC(=S)C2=C(O)c3ccccc3N(C)S2(=O)=O)cc1 the results were PAD4 inh 2.0, TDP2 absorb 8.1, eLon inh -3.4, PRMT1 inh 13.0 and GSTO1 counter 8.4.
COC(=O)c1cc(C(c2ccccc2O)C2CCCO2)n2cccc(C(C)(C)C)c12 (stereo unspecified) was read as TDP2 absorb -1.6 and PRMT1 inh -0.9.
O=C(CSc1nnc(Cc2cc(=O)[nH]c(=O)[nH]2)n1-c1ccc(F)cc1)N1CCCCC1 was read as PAD4 inh -1.9, TDP2 absorb -2.1, eLon inh 14.4*, PRMT1 inh 7.4 and GSTO1 counter 0.1.
For Cc1ccc2nc(-c3ccc4c(c3)OCCO4)cn2c1 the results were PAD4 inh -3.1, TDP2 absorb 8.8, eLon inh 5.2, PRMT1 inh 3.0 and GSTO1 counter 3.8.
`COc1ccc(N=CC2=C(Nc3ccc(OC)cc3)c3c(C)nn(-c4ccccn4)c3CC2)cc1` gave PAD4 inh 80.7* and GSTO1 counter 84.1*.
For CC(=O)NC1(C(Cl)(Cl)Cl)Oc2ccccc2O1 the results were PAD4 inh -6.2, TDP2 absorb -3.9, eLon inh 9.0, PRMT1 inh 0.5 and GSTO1 counter 2.0.
Screening O=C(COC(=O)CCc1c[nH]c(=O)[nH]1)Nc1ccccc1 returned PAD4 inh -3.2, TDP2 absorb 2.2, eLon inh 24.0*, PRMT1 inh 0.9 and GSTO1 counter 10.8.
Screening CC(=O)Nc1nc2n(n1)C(c1ccccc1)C=C(c1ccccc1)N2 (stereo unspecified) returned PAD4 inh -0.7, eLon inh 31.2* and GSTO1 counter 5.7.
